Assay outcomes deposited in PubChem by several laboratories.
NR2E3 ag-1 – activates human NR2E3 receptor; Q9Y5X4; CHO-S Gal4-NCOR/VP16-NR2E3 two-hybrid, luciferase; inhibition of corepressor binding, % at 3.98 µM; actives 0.35% (n = 360,000); AID 602229;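 active means inhibition above the mean of all tested compounds plus 3 SD, cut at about 70% in these data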;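 further: 0% = DMSO with NR2E3 transfected cells and 100% = cells lacking NR2E3 construct; higher means lower luciferase signal from less NR2E3 corepressor binding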
Target sequence (Q9Y5X4 whole entry, looked up, the tested form may be a part): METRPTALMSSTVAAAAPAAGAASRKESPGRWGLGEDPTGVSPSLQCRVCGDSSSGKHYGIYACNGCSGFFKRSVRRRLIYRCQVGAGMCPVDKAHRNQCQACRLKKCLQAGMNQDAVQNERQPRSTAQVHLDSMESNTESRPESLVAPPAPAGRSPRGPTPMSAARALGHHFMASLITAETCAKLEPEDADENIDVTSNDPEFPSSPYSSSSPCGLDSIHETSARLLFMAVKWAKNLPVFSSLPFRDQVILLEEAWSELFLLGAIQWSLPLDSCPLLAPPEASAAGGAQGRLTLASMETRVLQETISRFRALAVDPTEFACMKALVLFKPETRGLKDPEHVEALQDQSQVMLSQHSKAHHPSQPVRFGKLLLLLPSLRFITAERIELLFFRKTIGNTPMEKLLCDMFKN
Jurkat NFkB inh – lowers PMA/ionomycin-induced NF-kB signal in Jurkat cells. inhibition, % at 4 µM. PMA/ionomycin-induced NF-kB luciferase reporter, luminescence. actives 0.53% (n = 330,000); in the data active means inhibition above about 50%
NR2E3 ag-2 – activates human photoreceptor nuclear receptor NR2E3; Q9Y5X4; GST-NR2E3/biotin-RetCOR TR-FRET, 1536-well; inhibition of corepressor binding, % at 4.78 µM; actives 0.12% (n = 320,000);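 active means percent inhibition above the cutoff of mean plus 3 SD of all tested compounds, set per screening campaign, cut at about 20% in these data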;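 further: 0% = DMSO wells and 100% = biotin wells as full block of FRET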
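Material: NR2E3–RetCOR corepressor complex / Amount: 1.35 nM GST-NR2E3 / Medium: Tris pH 7.5 / Compound: single nominal compound dose of 4.8 µM / Incubation: 5 h at 4 °C / Technique: TR-FRET, Eu(K)-anti-GST donor, streptavidin-D2 acceptor, ex 340, em 617/671 nm / Read-out basis: percent loss of FRET ratio relative to control wells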
aDG glyco act – increases alpha dystroglycan glycosylation; AID 624168; activation, % at 10 µM; actives 0.22% (n = 360,000); Pro5-aDG cells, alpha-DG glycosylation AlphaScreen (IIH6); 0% Pro5, 100% B10-LARGE cell signal;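 active means activation of at least 8% versus controls, or a plate z-score of at least 8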;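 further: Pro5 are CHO cells carrying HIG-tagged alpha-DG that lacks glycosylation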
MPTP inh – inhibitors of mitochondrial permeability transition pore; actives 1.4% (n = 360,000); AID 602449; inhibition, % at 10 µM; isolated mouse mitochondria, Ca2+ swelling absorbance, 30 min;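 active means inhibition of 50% or more, scaled per plate between neutral and stimulator controls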;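 further: 0% = DMSO wells given calcium and 100% = 1 mM EGTA wells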
697 NFkB inh – inhibitors of the PMA/ionomycin-induced NF-kB reporter in 697 B cells; actives 0.33% (n = 330,000); inhibition, % at 4 µM; 697 B-cell NF-kB luciferase reporter, 16 h; in the data active means inhibition above about 35%
NR2E3 ag conf – confirmation of human NR2E3 agonists; CHO-S mammalian two-hybrid NR2E3-NCOR, luciferase luminescence; shares compounds with NR2E3 ag-1; inhibition, % at 3.98 µM; actives 51% (n = 2,300);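 active means average inhibition above a cutoff equal to the mean inhibition of all tested compounds plus one SD, cut at about 70% in these data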;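 further: 0% = DMSO in NR2E3 cells and 100% = DMSO in cells lacking NR2E3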
GAL4-VP16 luc – counter-screen for NR2E3 agonists: GAL4-VP16 reporter inhibitors; CHO-S GAL4-VP16 luciferase reporter, luminescence; shares compounds with NR2E3 ag-1; actives 29% (n = 2,300); inhibition, % at 3.98 µM;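 active means mean inhibition above a cutoff equal to the average over all tested compounds plus one standard deviation, cut at about 70% in these data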;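 further: luciferase from a UAS reporter driven by GAL4-VP16 transactivation; 0% = DMSO with VP16-transfected cells and 100% = DMSO with cells lacking VP16; higher means less reporter light so more repression of VP16 activity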
* marks the source's active call; other numbers are inactive results. In the library only some 2.4% were active in any assay of this set; here they are far more common.

For CN(Cc1ccc(OC(F)F)cc1)C(=O)c1cccc(S(=O)(=O)N2CCN(c3ccccc3)CC2)c1 the results were NR2E3 ag-1 83.3*, aDG glyco act 2.3, MPTP inh 20.3, NR2E3 ag conf 85.0* and GAL4-VP16 luc 66.9.
COc1cc(NC(=O)c2n[nH]c(=O)c3ccccc23)cc(OC)c1 was read as NR2E3 ag-1 12.8, Jurkat NFkB inh -5.5, NR2E3 ag-2 -1.8, aDG glyco act 0.1, MPTP inh 0.2 and 697 NFkB inh 2.9.
Screening C=CCOC(=O)c1[nH]c2c(c1C)C(=O)CC(c1cc(OC)c(OC)c(OC)c1)C2 (stereo not given) returned NR2E3 ag-1 54.1, Jurkat NFkB inh 37.8, NR2E3 ag-2 0.3, aDG glyco act 1.6, MPTP inh 36.6, 697 NFkB inh 12.2, NR2E3 ag conf 72.9* and GAL4-VP16 luc 45.3.
CC(C)(C)NC(=O)C(c1ccc(O)cc1)N(C(=O)CCC(=O)Nc1ccccn1)c1ccc(F)cc1 (stereo not given) was read as NR2E3 ag-1 -8.6, Jurkat NFkB inh 4.7, NR2E3 ag-2 0.3, aDG glyco act 0.0, MPTP inh -1.8 and 697 NFkB inh 6.9.
O=C(NC1CCCC1)C1C(c2ccccc2)=Nc2ccccc2N1C(=O)c1cc(Cl)cc(Cl)c1 (stereo not given) was read as aDG glyco act -0.1 and MPTP inh -1.7.
For O=C(CCN1C(=O)/C(=C/c2ccccc2)SC1=S)Nc1cccnc1 the results were NR2E3 ag-1 -13.6, Jurkat NFkB inh 31.6, NR2E3 ag-2 3.0, aDG glyco act -0.1, MPTP inh 8.5 and 697 NFkB inh 6.0.
`CCC(=O)n1nc(-c2ccc(Cl)cc2)nc1NCc1ccccc1` gave NR2E3 ag-1 -36.8, Jurkat NFkB inh 12.1, NR2E3 ag-2 3.5, aDG glyco act 0.1, MPTP inh 0.7 and 697 NFkB inh -59.9.
`Cc1oc(-c2cccc(Cl)c2)nc1CN1CCCC(C(=O)NCc2ccco2)C1` (stereo not given) gave NR2E3 ag-1 -4.7, Jurkat NFkB inh -0.6, NR2E3 ag-2 1.0, aDG glyco act 0.2, MPTP inh 0.3 and 697 NFkB inh 20.5.
Screening COc1ccc(CNC(=O)C2CCN(C(=O)c3csc(Nc4ccc(C)cc4)n3)CC2)cc1 returned NR2E3 ag-1 -6.2, Jurkat NFkB inh -4.7, NR2E3 ag-2 6.1, aDG glyco act 0.0, MPTP inh 0.6 and 697 NFkB inh 0.4.
`O=C(COc1ccccc1O)NNc1ccccc1` gave NR2E3 ag-1 60.6, Jurkat NFkB inh 18.1, NR2E3 ag-2 -0.1, aDG glyco act 1.3, MPTP inh 1.0, 697 NFkB inh 15.4, NR2E3 ag conf 46.7 and GAL4-VP16 luc 11.0.
O=C(Nc1ccc2c(c1)OCCO2)NC1(C(F)(F)F)Oc2ccccc2O1 was read as NR2E3 ag-1 58.5, Jurkat NFkB inh 21.6, NR2E3 ag-2 -1.1, aDG glyco act 0.0, MPTP inh 1.2, 697 NFkB inh -34.5, NR2E3 ag conf 10.1 and GAL4-VP16 luc -35.2.
For Cc1cc(C)c(NC(=S)N2CCN(c3ccc([N+](=O)[O-])cn3)CC2)cc1C the results were NR2E3 ag-1 -14.1, Jurkat NFkB inh 39.9, NR2E3 ag-2 0.6, aDG glyco act 0.3, MPTP inh 1.2 and 697 NFkB inh -3.2.
For CCOC(=O)[C@H]1[C@H]2COc3ccc(Cl)cc3[C@@H]2N2C(=O)CN(Cc3ccco3)C(=O)[C@@]12C the results were NR2E3 ag-1 -11.6, Jurkat NFkB inh -9.8, NR2E3 ag-2 8.1, aDG glyco act 0.4, MPTP inh 0.5 and 697 NFkB inh 7.1.
Screening Cc1cc(Br)ccc1S(=O)(=O)NCc1ccccc1 returned NR2E3 ag-1 -17.1, Jurkat NFkB inh 6.2, NR2E3 ag-2 -0.5, aDG glyco act 0.1, MPTP inh 0.8 and 697 NFkB inh -22.8.
CN(C)/C=C(\C=O)c1ncc(C(F)(F)F)cc1Cl was read as NR2E3 ag-1 -10.3, Jurkat NFkB inh -3.7, NR2E3 ag-2 -1.0, aDG glyco act -0.2, MPTP inh -0.6 and 697 NFkB inh 1.6.
Screening C[C@@H](OC(=O)N(C)Cc1ccccc1)[C@H]1O[C@]2(C)CCCC[C@H]1O2 returned NR2E3 ag-1 22.8, Jurkat NFkB inh 14.4, NR2E3 ag-2 6.7, aDG glyco act 0.2, MPTP inh -1.0 and 697 NFkB inh -17.1.
Screening Cc1cc(C(=O)Nc2ncc(C)s2)c2ccccc2n1 returned NR2E3 ag-1 -9.8, Jurkat NFkB inh -11.7, NR2E3 ag-2 5.4, aDG glyco act 0.3, MPTP inh -2.4 and 697 NFkB inh 8.0.
Screening CN(CC(=O)Nc1ccccc1Cl)C(=O)c1cccc(S(=O)(=O)N2CCN(Cc3ccccc3)CC2)c1 returned NR2E3 ag-1 101.6*, Jurkat NFkB inh 4.8, NR2E3 ag-2 0.8, aDG glyco act 1.9, MPTP inh 32.6, 697 NFkB inh -38.6, NR2E3 ag conf 63.5 and GAL4-VP16 luc 46.2.
`C/C(=N\NC(=O)c1cccc(Br)c1)c1cccnc1` gave NR2E3 ag-1 -38.2, Jurkat NFkB inh 3.6, aDG glyco act -0.2, MPTP inh -0.8 and 697 NFkB inh 19.9.
For CC1(C)Cc2nc3sc4c(NCCO)ncnc4c3cc2CS1 the results were NR2E3 ag-1 2.2, Jurkat NFkB inh -18.0, NR2E3 ag-2 -2.3, aDG glyco act -0.1, MPTP inh -2.3 and 697 NFkB inh 14.2.
Screening Cc1cc(=O)n(-c2ccc(O)cc2)[nH]1 returned NR2E3 ag-1 55.9, Jurkat NFkB inh -2.6, NR2E3 ag-2 14.0, aDG glyco act 0.2, MPTP inh -1.0, 697 NFkB inh 21.0, NR2E3 ag conf -7.6 and GAL4-VP16 luc 3.7.
`CCOCCOC(=O)c1ccc(NC(=O)C2COc3ccccc3O2)cc1` (stereo not given) gave NR2E3 ag-1 18.7, Jurkat NFkB inh -7.6, NR2E3 ag-2 -0.3, aDG glyco act 0.0, MPTP inh 0.2 and 697 NFkB inh -3.9.
Screening COc1cc(/C=C2\COC/C(=C\c3cc(OC)c(OC)c(OC)c3)C2=O)cc(OC)c1OC returned NR2E3 ag-1 86.5*, aDG glyco act -0.4, MPTP inh 2.4, NR2E3 ag conf 100.5* and GAL4-VP16 luc 82.3*.
For O=S(=O)(Nc1ccc2c3c(cccc13)CC2)c1ccc(F)cc1 the results were NR2E3 ag-1 -8.1, Jurkat NFkB inh 3.7, NR2E3 ag-2 3.5, aDG glyco act 0.3, MPTP inh 2.3 and 697 NFkB inh -7.6.
